# Shown are actives, neighbours in structure and some others; about 1.3% of the full set was active somewhere.
# HTRA1 inhibitor: HTRA1 (human) protease inhibition; Q92743; 340,000 tested, 0.5% active; inhibition, % at 5.96 µM; AID 504803; recombinant HTRA1, FP-rhodamine activity-based probe, fluorescence polarization; in the data active = inhibition above about 36%;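 also: 0% = enzyme with DMSO and 100% = wells lacking enzyme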
# Tn7 DDE FP: inhibitors of Tn7 peptide binding to human fibrin DD(E). P02675. FP displacement of FITC-Tn7 peptide from fibrin DD(E); 0% = median of compound wells per plate. inhibition, % at 8.3 µM. 370,000 tested, 0.13% active. AID 720508;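 active = inhibition above the mean of compounds falling within the control limits plus 3 SD of them, cut at about 14% in these data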;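 also: 0% = plate median of compound wells and 100% = 10 µM Aha-Tn7 peptide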
# Target sequence (P02675 whole entry, looked up): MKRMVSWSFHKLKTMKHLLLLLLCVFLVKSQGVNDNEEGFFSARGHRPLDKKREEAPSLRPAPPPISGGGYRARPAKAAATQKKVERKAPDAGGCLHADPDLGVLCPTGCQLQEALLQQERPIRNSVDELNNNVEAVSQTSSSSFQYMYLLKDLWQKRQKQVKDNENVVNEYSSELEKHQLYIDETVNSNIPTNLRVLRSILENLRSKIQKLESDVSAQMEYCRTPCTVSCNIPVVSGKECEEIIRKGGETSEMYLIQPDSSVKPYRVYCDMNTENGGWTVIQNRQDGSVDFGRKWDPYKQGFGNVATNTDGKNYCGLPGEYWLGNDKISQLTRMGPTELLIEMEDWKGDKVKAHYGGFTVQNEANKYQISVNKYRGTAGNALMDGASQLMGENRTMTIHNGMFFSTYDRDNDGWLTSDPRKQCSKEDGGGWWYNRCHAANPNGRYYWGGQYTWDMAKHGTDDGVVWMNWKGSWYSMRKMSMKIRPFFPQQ
#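 System: human fibrin DD(E); quantity: Fibrin-DD(E) at 2 µM final; also added: fluorescent Tn7 probe at 0.1 µM; compound dosing: single nominal test concentration of 8.3 µM per compound; schedule: 10 min preincubation, 3 h with tracer, room temperature; detection: fluorescence polarization of the labelled Tn7 tracer; repeats: one replicate per compound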
# ABHD4 inh: inhibits mouse alpha/beta hydrolase domain 4 | Q8VD66 | 370,000 tested, 0.54% active | purified mABHD4, FP-Rh probe fluorescence polarization | inhibition, % at 8.92 µM | AID 720543;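 active = inhibition exceeding the mean over every tested compound plus 3 SD, cut at about 30% in these data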;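 also: 0% = plate median of compound wells and 100% = S159A mutant with DMSO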
#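 Assay system: mABHD4 protein; medium: HEPES pH 7.0, NaCl, Pluronic buffer; dosing: 8.92 µM, single dose; schedule: 45 min + 60 min at 25 °C; signal: FP readout, ex 525 nm / em 598 nm; read-out: normalized percent inhibition of probe labeling; repeats: single replicate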
# DDE Tn6 FP inh: inhibitors of Tn6 peptide binding to human fibrin DD(E); P02675; Fibrin DD(E) TRITC-Tn6 fluorescence polarization displacement; inhibition, % at 8.3 µM; 370,000 tested, 0.21% active;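 active = inhibition above a per-campaign cutoff: mean of compounds within control limits plus 3 SD, cut at about 15% in these data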;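 also: 0% = median of all compound wells on the plate and 100% = blocking peptide control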
# TCR CD3 inh: human TCR-CD3 binding inhibition | inhibition, % at 9.4 µM | TAMRA-labeled TCR probe fluorescence, biochemical | AID 651800 | 360,000 tested, 0.37% active;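 also: recombinant mutant TCR 2C K166C tagged with TAMRA read by polarization; 0% = receptor in buffer alone and 100% = receptor with positive control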
# HTRA1 conf: HTRA1 (human) inhibition, confirmation; shares compounds with HTRA1 inhibitor; recombinant HTRA1, FP-rhodamine activity-based probe, fluorescence polarization; inhibition, % at 5.96 µM; 1,600 tested, 66% active;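 active = mean inhibition over three repeats above a set limit taken from the earlier primary screen, cut at about 37% in these data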;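 also: 0% = HTRA1 with DMSO and 100% = wells lacking HTRA1; inhibitors block probe binding so polarization drops and inhibition rises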
# BSA probe FL: counter-screen for TCR-CD3 interaction inhibitors: BSA probe; inhibition, % at 9.4 µM; shares compounds with TCR CD3 inh; TAMRA-labeled BSA probe fluorescence counterscreen; AID 652035; 1,200 tested, 10% active; in the data active = inhibition above about 23%;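 also: 0% = buffer low control and 100% = reference high control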
# TCR-CD3 conf: confirmation of human TCR-CD3 interaction inhibitors. AID 652036. inhibition, % at 9.4 µM. 1,200 tested, 48% active. TAMRA-labeled TCR probe fluorescence binding assay. shares compounds with TCR CD3 inh
# Tn7 DDE conf: DD(E)-Tn7 binding inhibition, FP confirmation | FP displacement of TRITC-Tn7 peptide from DD(E); 0% set at plate's compound-well median | 460 tested, 5% active | inhibition, % at 8.3 µM | shares compounds with Tn7 DDE FP | AID 720628;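 active = inhibition above the campaign cutoff, the mean of compounds within control limits plus 3 SD, cut at about 14% in these data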;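 also: 100% = median FP of high control wells holding Aha-Tn7 inhibitor peptide; displacers lower polarization since freed probe rises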
# Tn7 DDE ctr: counter-screen hit for Tn7 peptide-fibrin DD(E) binding disruption. shares compounds with Tn7 DDE FP. TRITC-Tn7 probe displacement, fluorescence polarization. inhibition, % at 8.3 µM. 460 tested, 3% active. AID 720633;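 active = inhibition above the cutoff, the mean of compounds lying between the control bounds plus 3 SD of those compounds, cut at about 17% in these data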;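 also: 0% = median of compound sample wells and 100% = excess unlabeled Aha-Tn7 peptide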
# Tn6 DDE ctr: counter-screen for inhibitors of Tn6 peptide binding to fibrin DD(E) | shares compounds with DDE Tn6 FP inh | TRITC-Tn6 fluorescence polarization displacement; 0% = median of compound wells, not DMSO | inhibition, % at 8.3 µM | 680 tested, 2% active;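 active = inhibition above the mean of test compounds lying between the control limits plus 3 SD of those, cut at about 14% in these data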;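 also: 0% = median of compound wells and 100% = wells with Aha-Tn7 blocking peptide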
# Tn6 DDE conf: confirmation of inhibitors of Tn6 binding to human fibrin DD(E) | shares compounds with DDE Tn6 FP inh | 680 tested, 10% active | FP displacement of TRITC-Tn6 peptide from DD(E); 0% = per-plate median of test wells | inhibition, % at 8.3 µM;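 active = inhibition above the mean of compounds lying within the control limits plus 3 SD, cut at about 16% in these data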;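 also: 100% = high control wells holding a competing inhibitor peptide at 10 µM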
# ABHD4 confirm: ABHD4 (mouse) inhibition, FP confirmation; purified mABHD4, FP-Rh probe fluorescence polarization; shares compounds with ABHD4 inh; 1,800 tested, 55% active; inhibition, % at 8.92 µM;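 active = mean inhibition across replicates above the hit cutoff set in the primary screen, cut at about 30% in these data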;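 also: 0% = wild-type ABHD4 with DMSO and 100% = catalytically dead S159A mutant with DMSO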
# The depositor's hits bear a star; / = no result shown. Rule as the data show it, unless noted: active = inhibition above about 19%; inactive = the rest.
SMILES,HTRA1 inhibitor,Tn7 DDE FP,ABHD4 inh,DDE Tn6 FP inh,TCR CD3 inh,HTRA1 conf,ABHD4 confirm,others
O=C1Nc2ccc3c(c2C1=Cc1cc2c(cc1Br)OCO2)OCO3,6,0,13,-6,-4,/,/,
CCN(CC)c1ccc(/C=N/Nc2ccc(C)cc2)c(O)c1,42*,-8,31*,11,4,20,31*,
c1ccc(OCc2nnc(-c3ccccc3)o2)cc1,-3,-2,1,-3,2,/,/,
Cc1ccc(NC2=C(NC(=O)c3ccccc3)C(=O)c3ccccc3C2=O)cc1Cl,44*,0,30*,-12,1,42*,50*,
CCCCCCn1c(=O)[nH]c2nc3cc(N)c(C)cc3nc2c1=O,64*,30*,49*,-11,11,15,39*,Tn7 DDE conf=0;Tn7 DDE ctr=7
COc1cc(N=C2C(=O)N3c4c(cccc42)C(C)=CC3(C)C)cc(OC)c1,5,-8,21,-13,8,/,/,
Cc1cc(C(=O)NNc2cc(Cl)ccc2Cl)no1,-3,2,0,1,1,/,/,
COc1c(Br)cc(Br)cc1/C=N/NC(=O)c1ccncc1,-4,7,-9,0,11,/,/,
CCC(=Nc1ccc(N)cc1)C1=C(O)C(C(=O)OC)C(C)(C)CC1=O (stereo unspecified),53*,7,82*,125*,68*,1,23,BSA probe FL=12;TCR-CD3 conf=9
O=C(CSc1nnc(-c2ccccn2)o1)Nc1ccccc1,-2,12,2,0,1,/,/,
O=C(O)/C=C\C(=O)Nc1ccc(N2CCN(c3ccc(F)cc3)CC2)cc1,43*,-3,44*,8,28*,14,10,BSA probe FL=5;TCR-CD3 conf=3
Nc1n[nH]c2cc(=O)n(-c3cccc(C(F)(F)F)c3)nc12,17,-2,8,-8,-9,/,/,
O=C(O)c1cccc(N/N=C(\N=Nc2ccccc2)c2ccccc2)c1,59*,-6,72*,1,6,74*,104*,
CCCNC(=O)C1(C)CCCN(Cc2csc3ccccc23)C1 (stereo unspecified),/,9,1,7,6,/,/,
Cc1ccc(O)c(N=CC2=C(O)c3ccccc3C2=O)c1,44*,-1,34*,-3,12,76*,46*,
O=C(C(=NNc1ccccc1)c1ccccc1)c1ccccc1,-39,-3,-17,4,8,/,/,
COC(=O)C1CCN(C(=O)COc2ccc(S(=O)(=O)N3CCOCC3)cc2Cl)CC1,0,-6,3,-8,1,/,/,

# Screening data as filed in PubChem BioAssay.
